Laboratory results: PMC4180501 (Biochimica et biophysica acta, 2012)
pEC50: −log10 of the molar value.

Molecular target: T1, GK-WT (Homo sapiens, UniProt P35557)
T1 sequence (P35557 1-465): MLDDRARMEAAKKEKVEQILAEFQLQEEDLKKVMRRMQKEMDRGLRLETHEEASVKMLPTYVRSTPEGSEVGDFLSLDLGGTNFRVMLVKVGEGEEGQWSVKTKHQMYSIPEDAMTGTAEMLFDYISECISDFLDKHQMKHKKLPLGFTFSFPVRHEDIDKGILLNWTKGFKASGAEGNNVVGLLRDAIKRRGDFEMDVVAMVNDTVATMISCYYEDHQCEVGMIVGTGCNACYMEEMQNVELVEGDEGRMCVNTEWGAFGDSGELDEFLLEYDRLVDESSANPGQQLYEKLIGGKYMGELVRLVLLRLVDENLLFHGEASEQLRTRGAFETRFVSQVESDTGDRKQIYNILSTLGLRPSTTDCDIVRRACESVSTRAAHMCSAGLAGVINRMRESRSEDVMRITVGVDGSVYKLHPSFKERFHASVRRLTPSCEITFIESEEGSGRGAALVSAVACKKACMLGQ
Experiment: DSC thermal denaturation
How it was run: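 Wild-type recombinant human GK was run by DSC at 0.3 mg/ml (6 µM) in 5 mM phosphate, 100 mM KCl, pH 7.3, in buffer or 20% glycerol, with glucose up to 300 mM. The scan was 0.25 degree/min against a protein-free reference. Tm was plotted against glucose and fit to a hyperbola for EC50. Unfolding rate constant used k=vCp/(Qt−Q) to derive activation energy.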

[1] = GK-WT in 20% glycerol, 300 mM D-glucose
[2] = GK-WT in buffer, 300 mM D-glucose
[3] = GK-WT, 20% glycerol, 7.5 mM D-glucose
[4] = GK-WT, 20% glycerol, 50 mM D-glucose
[5] = GK-WT, 20% glycerol, 100 mM D-glucose
[6] = GK-WT, 20% glycerol, 200 mM D-glucose
[7] = GK-WT, buffer, 7.5 mM D-glucose
[8] = GK-WT, buffer, 100 mM D-glucose
[9] = GK-WT, buffer, 200 mM D-glucose

## OC[C@H]1OC(O)[C@H](O)[C@@H](O)[C@@H]1O (stereo partly drawn) [D-glucose]
EC50 of glucose dependency of heat capacity (Cp), 20% glycerol, hyperbolic fit
  pEC50: 1.46
[1]
  Cp^m: 222.2 kJ/mol/°C
  ΔH thermal denaturation: 707.1 kJ/mol
GK-WT in 20% glycerol, 300 mM D-glucose, DSC
  Tm: 56.9 °C
[2]
  Cp^m: 130.5 kJ/mol/°C
  ΔH thermal denaturation: 564.8 kJ/mol
GK-WT in buffer, 300 mM D-glucose, DSC
  Tm: 52.2 °C
[3]
  Cp^m: 148.1 kJ/mol/°C
  Ea thermal denaturation: 733.6 kJ/mol
  Tm: 52.6 °C
[4]
  Cp^m: 186.2 kJ/mol/°C
  Ea thermal denaturation: 795.5 kJ/mol
  Tm: 54.8 °C
[5]
  Cp^m: 196.2 kJ/mol/°C
  Ea thermal denaturation: 809.9 kJ/mol
  Tm: 55.5 °C
[6]
  Cp^m: 212.5 kJ/mol/°C
  Ea thermal denaturation: 795.2 kJ/mol
  Tm: 56.3 °C
GK-WT, 20% glycerol, 300 mM D-glucose
  Ea thermal denaturation: 791.9 kJ/mol
[7]
  Cp^m: 63.2 kJ/mol/°C
  Ea thermal denaturation: 502 kJ/mol
  Tm: 48.0 °C
GK-WT, buffer, 25 mM D-glucose
  Cp^m: 90.8 kJ/mol/°C
  Ea thermal denaturation: 562.2 kJ/mol
  Tm: 49.5 °C
GK-WT, buffer, 50 mM D-glucose
  Cp^m: 101.7 kJ/mol/°C
  Ea thermal denaturation: 575.2 kJ/mol
  Tm: 50.0 °C
[8]
  Cp^m: 109.6 kJ/mol/°C
  Ea thermal denaturation: 571 kJ/mol
  Tm: 50.9 °C
[9]
  Cp^m: 128.4 kJ/mol/°C
  Ea thermal denaturation: 586.9 kJ/mol
  Tm: 52.2 °C
GK-WT, buffer, 300 mM D-glucose
  Ea thermal denaturation: 572 kJ/mol
